# Results published in ChEMBL document CHEMBL4184236, “Design, synthesis and biological evaluation of matrine derivatives as potential anticancer agents” (Bioorg Med Chem Lett, 2018).
# Experiments:
# Type in all cases: functional, cell-based
# SMMC-7721 = assay: Anticancer activity against human SMMC7721 cells assessed as reduction in cell viability incubated for 48 hrs MTT assay; settings: SMMC-7721, 48 h
# Procedure, shortened: (§1)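 MTT assay on human hepatocarcinoma SMMC-7721, lung carcinoma A549 and nasopharyngeal carcinoma CNE2 cells, with matrine as comparator and cisplatin as positive control. IC50 is the concentration that lowers optical density of treated cells by 50% versus untreated cells, given as the mean ± SD of three experiments.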
# A549 = assay: Anticancer activity against human A549 cells assessed as reduction in cell viability incubated for 48 hrs MTT assay; settings: A549, 48 h; procedure, shortened: as §1
# CNE-2 = assay: Anticancer activity against human CNE2 cells assessed as reduction in cell viability incubated for 48 hrs MTT assay; settings: CNE-2, 48 h; procedure, shortened: as §1
Structure (SMILES),IC50 (SMMC-7721) [µM],IC50 (A549) [µM],IC50 (CNE-2) [µM]
O=C1/C(=C/c2cn(Cc3ccccc3)c3ccccc23)CC[C@@H]2[C@H]3CCCN4CCC[C@@H](CN12)[C@@H]34,11.9,13.9,10.8
COc1cc(Cn2cc(/C=C3\CC[C@@H]4[C@H]5CCCN6CCC[C@@H](CN4C3=O)[C@@H]56)c3ccccc32)cc(OC)c1OC,15.5,> 50,20
O=C1/C(=C/c2cccn2Cc2ccccc2Br)CC[C@@H]2[C@H]3CCCN4CCC[C@@H](CN12)[C@@H]34,15.1,12,17.3
O=C1/C(=C/c2cccn2Cc2cccc(Br)c2)CC[C@@H]2[C@H]3CCCN4CCC[C@@H](CN12)[C@@H]34,16.2,13.8,15
O=C1/C(=C/c2cccn2Cc2ccc(OC(F)(F)F)cc2)CC[C@@H]2[C@H]3CCCN4CCC[C@@H](CN12)[C@@H]34,36.6,47.1,23.9
CC(C)(C)c1ccc(Cn2cccc2/C=C2\CC[C@@H]3[C@H]4CCCN5CCC[C@@H](CN3C2=O)[C@@H]45)cc1,16,15.8,13.8
O=C1CCC[C@@H]2[C@H]3CCCN4CCC[C@@H](CN12)[C@@H]34 [MATRINE],6590,5720,5280
Cn1cccc1/C=C1\CC[C@@H]2[C@H]3CCCN4CCC[C@@H](CN2C1=O)[C@@H]34,> 100,> 100,> 100
O=C1/C(=C/c2cn(Cc3cccc(Cl)c3)c3cc(Cl)ccc23)CC[C@@H]2[C@H]3CCCN4CCC[C@@H](CN12)[C@@H]34,23.7,26.3,23.7
COc1cccc(Cn2cccc2/C=C2\CC[C@@H]3[C@H]4CCCN5CCC[C@@H](CN3C2=O)[C@@H]45)c1,13.4,29.8,7.05
Cc1cccc(Cn2cccc2/C=C2\CC[C@@H]3[C@H]4CCCN5CCC[C@@H](CN3C2=O)[C@@H]45)c1,30.7,44.3,24.5
O=C1/C(=C/c2cccn2Cc2ccc(Cl)cc2)CC[C@@H]2[C@H]3CCCN4CCC[C@@H](CN12)[C@@H]34,21.6,21.6,15.2
COc1ccc(Cn2ccc3c(/C=C4\CC[C@@H]5[C@H]6CCCN7CCC[C@@H](CN5C4=O)[C@@H]67)cccc32)cc1,28.2,28.4,15.5
O=C1/C(=C/c2cccn2Cc2ccccc2)CC[C@@H]2[C@H]3CCCN4CCC[C@@H](CN12)[C@@H]34,38.4,42.9,45.7
Cc1ccccc1Cn1cc(/C=C2\CC[C@@H]3[C@H]4CCCN5CCC[C@@H](CN3C2=O)[C@@H]45)c2ccccc21,12,12.1,10.8
COc1ccc(Cn2cccc2/C=C2\CC[C@@H]3[C@H]4CCCN5CCC[C@@H](CN3C2=O)[C@@H]45)cc1,41.6,39.1,28.8
O=C1/C(=C/c2cn(Cc3ccccc3Cl)c3ccccc23)CC[C@@H]2[C@H]3CCCN4CCC[C@@H](CN12)[C@@H]34,17.6,18.3,17.4
CC(C)(C)c1ccc(Cn2ccc3c(/C=C4\CC[C@@H]5[C@H]6CCCN7CCC[C@@H](CN5C4=O)[C@@H]67)cccc32)cc1,13.8,15.5,9.75
COc1ccc(Cn2cc(/C=C3\CC[C@@H]4[C@H]5CCCN6CCC[C@@H](CN4C3=O)[C@@H]56)c3ccccc32)cc1OC,11.8,12.5,11.6
COc1ccc(Br)c(Cn2cccc2/C=C2\CC[C@@H]3[C@H]4CCCN5CCC[C@@H](CN3C2=O)[C@@H]45)c1,12.2,14.5,11.6
O=C1/C(=C/c2cn(Cc3ccc(OC(F)(F)F)cc3)c3ccc(Br)cc23)CC[C@@H]2[C@H]3CCCN4CCC[C@@H](CN12)[C@@H]34,11.5,9.04,6.04
O=C1/C(=C/c2cccn2Cc2ccc(Br)cc2)CC[C@@H]2[C@H]3CCCN4CCC[C@@H](CN12)[C@@H]34,17.6,22.9,17.8
Cc1cc(C)cc(Cn2cccc2/C=C2\CC[C@@H]3[C@H]4CCCN5CCC[C@@H](CN3C2=O)[C@@H]45)c1,49.4,> 50,32.1
O=C1/C(=C/c2cccn2Cc2cccc(Cl)c2)CC[C@@H]2[C@H]3CCCN4CCC[C@@H](CN12)[C@@H]34,20.9,22.3,16.3

# Continued by falling IC50 (SMMC-7721), values first:
IC50 (SMMC-7721) [µM],IC50 (A549) [µM],Structure (SMILES),IC50 (CNE-2) [µM]
11.2,12.1,O=C1/C(=C/c2cn(Cc3ccc(Cl)cc3)c3ccccc23)CC[C@@H]2[C@H]3CCCN4CCC[C@@H](CN12)[C@@H]34,11
10.7,10.9,CC(C)(C)c1ccc(Cn2ccc3cc(/C=C4\CC[C@@H]5[C@H]6CCCN7CCC[C@@H](CN5C4=O)[C@@H]67)ccc32)cc1,8.99
9.81,16.8,O=C1/C(=C/c2cn(Cc3cccc(Cl)c3)c3ccc(Br)cc23)CC[C@@H]2[C@H]3CCCN4CCC[C@@H](CN12)[C@@H]34,8.5
9.76,12.6,O=C1/C(=C/c2cn(Cc3ccc(OCc4ccccc4)cc3)c3ccccc23)CC[C@@H]2[C@H]3CCCN4CCC[C@@H](CN12)[C@@H]34,11.7
9.73,5.24,O=C1/C(=C/c2cn(Cc3ccc(OC(F)(F)F)cc3)c3ccc(Cl)cc23)CC[C@@H]2[C@H]3CCCN4CCC[C@@H](CN12)[C@@H]34,3.52
9.12,9.84,Cc1ccc(Cn2cc(/C=C3\CC[C@@H]4[C@H]5CCCN6CCC[C@@H](CN4C3=O)[C@@H]56)c3ccccc32)cc1,8.91
9.06,13.2,COc1ccc2c(/C=C3\CC[C@@H]4[C@H]5CCCN6CCC[C@@H](CN4C3=O)[C@@H]56)cn(Cc3ccc4ccccc4c3)c2c1,5.42
8.73,10.1,COc1ccc2c(/C=C3\CC[C@@H]4[C@H]5CCCN6CCC[C@@H](CN4C3=O)[C@@H]56)cn(Cc3ccc(Cl)cc3)c2c1,6.84
8.52,9.24,Cc1cccc(Cn2cc(/C=C3\CC[C@@H]4[C@H]5CCCN6CCC[C@@H](CN4C3=O)[C@@H]56)c3ccccc32)c1,7.91
8.35,9.13,Cc1ccc2c(c1)c(/C=C1\CC[C@@H]3[C@H]4CCCN5CCC[C@@H](CN3C1=O)[C@@H]45)cn2Cc1cccc(Cl)c1,11.8
7.58,7.53,O=C1/C(=C/c2cn(Cc3cccc(Cl)c3)c3ccccc23)CC[C@@H]2[C@H]3CCCN4CCC[C@@H](CN12)[C@@H]34,6.36
6.89,7.45,COc1ccc2c(c1)c(/C=C1\CC[C@@H]3[C@H]4CCCN5CCC[C@@H](CN3C1=O)[C@@H]45)cn2Cc1ccc2ccccc2c1,6.72
5.65,8.53,O=C1/C(=C/c2cn(Cc3ccc4ccccc4c3)c3ccccc23)CC[C@@H]2[C@H]3CCCN4CCC[C@@H](CN12)[C@@H]34,4.56
5.65,7.12,COc1ccc2c(c1)c(/C=C1\CC[C@@H]3[C@H]4CCCN5CCC[C@@H](CN3C1=O)[C@@H]45)cn2Cc1ccc(Cl)cc1,4.65
3.26,5.04,Cc1ccc2c(c1)c(/C=C1\CC[C@@H]3[C@H]4CCCN5CCC[C@@H](CN3C1=O)[C@@H]45)cn2Cc1ccc2ccccc2c1,3.53
